Laboratory results reported in paper PMC12705676 (Scientific Reports, 2025).

Legend:
[1] = system: AGS (human gastric adenocarcinoma); experiment: SRB cytotoxicity assay, AGS cells; assay type: cell-based; details: read-out: IC50 AGS; SRB, 72 h treatment, mean ± SD
How it was run: (§1)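 Cells plated at 3 × 10³ per well and left 24 h to attach at 37 °C, 5% CO₂. Test compound at 0–100 µM from ethanol stocks (1% final ethanol) for 72 h. Fixation in TCA (10% final), staining with 0.1% SRB, dye solubilized in 10 mM Tris, A540. Viability relative to 1% ethanol vehicle. IC50 from a four-parameter logistic fit with 95% CI; triplicate, three independent runs, mean ± SD. SI = IC50 in GES-1 divided by IC50 in the cancer line.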

[2] = system: HT-29 (human colorectal adenocarcinoma); experiment: SRB cytotoxicity assay, HT-29 cells; assay type: cell-based; details: read-out: IC50 HT-29; SRB, 72 h treatment, mean ± SD
How it was run: as §1

[3] = system: PC-3 (human prostate cancer); experiment: SRB cytotoxicity assay, PC-3 cells; assay type: cell-based; details: read-out: IC50 PC-3; SRB, 72 h treatment, mean ± SD
How it was run: as §1

[4] = system: GES-1 (healthy gastric epithelial cells); experiment: SRB cytotoxicity assay, GES-1 non-tumor cells; assay type: cell-based, human; details: read-out: IC50 GES-1, 72 h treatment, mean ± SD
[5] = DPPH radical scavenging assay; assay type: biochemical; details: concentration to scavenge 50% of radicals, 15 min, mean ± SD
How it was run: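 Test compound solutions (5–400 µg/mL, concentration before mixing) were added to 50 µM ethanolic DPPH and kept 15 min at room temperature in the dark, then read at 517 nm. A blank with solvent in place of compound served as control. IC50 came from linear regression of % scavenging against concentration. Three independent experiments in triplicate, mean ± SD.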

[6] = ABTS radical scavenging assay; assay type: biochemical; details: concentration to scavenge 50% of radicals, mean ± SD
How it was run: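 ABTS radical cation generated by reacting ABTS with potassium persulfate, then diluted to an absorbance of about 0.700 at 732 nm. Test compound at several concentrations was mixed with the ABTS⁺ solution and the fall in absorbance recorded. Percent scavenging was calculated against a solvent control, with ascorbic acid as reference antioxidant. Three independent experiments in triplicate, mean ± SD.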

human erythrocytes = experiment: Hemolysis assay; assay type: cell-based; details: for Hemolysis (%): 30 min, 37 °C
How it was run: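 Donor blood was collected in EDTA. RBCs were pelleted at 500 × g for 10 min, washed three times in PBS and resuspended in PBS. Cells were exposed to test compound at 10–300 µg/mL for 30 min at 37 °C with gentle agitation, then spun at 1000 × g for 5 min; supernatant hemoglobin was read at 540 nm. Deionized water defined 100% and PBS 0% hemolysis. Triplicate, three independent repeats.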

DPPH IC50 [5]: inactive | ABTS IC50 [6]: inactive | IC50 ([6]; read-out: ABTS IC50): > 2630 µM
SMILES: CC12CCC(CC1=O)C2(C)C (centres unmarked) [Compound 2, camphor, reference compound]
IC50 [1]: > 100 µM | IC50 [2]: > 100 µM | IC50 [3]: > 100 µM | IC50 [4]: 322.7 ± 1.7 µM | Hemolysis (%) (human erythrocytes; 10 µg/mL): 5.25% | Hemolysis (%) (human erythrocytes; 25 µg/mL): 6.55% | Hemolysis (%) (human erythrocytes; 50 µg/mL): 9.61% | Hemolysis (%) (human erythrocytes; 100 µg/mL): 11.29% | Hemolysis (%) (human erythrocytes; 200 µg/mL): 16.16% | Hemolysis (%) (human erythrocytes; 300 µg/mL): 16.62% | Hemolysis, result in words (human erythrocytes; 10–300 µg/mL): concentration dependent increase in hemolysis
